Laboratory results: PubChem BioAssay AID463192 (Sanford-Burnham Center for Chemical Genomics, 2010)
Calls of active or inactive are those of the source.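 The calls were made as follows: active = membrane recruitment of a green fluorescent kinase sensor scored by eye at 30% or more; inactive = the rest.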

Target: G-protein coupled receptor 55 (Homo sapiens) (UniProt Q9Y2T6)
Test: GPR55 agonists inducing PKCbII-GFP membrane recruitment, SAR follow-up, imaging, HEK293 (AID 463192)
Summary of the method: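 Assay system: HEK293 cells transiently expressing wild-type human GPR55 and PKC βII-GFP biosensor. Medium: serum-free MEM. Doses: four-point compound series, 10 nM to 10 µM final, duplicate. Timing: compound exposure 15 min, 37 °C. Measured by: fluorescence imaging of 1% PFA-fixed cells, visual scoring. Repeats: duplicates.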

Sequence of G-protein coupled receptor 55 (Homo sapiens) (Q9Y2T6 whole entry, looked up): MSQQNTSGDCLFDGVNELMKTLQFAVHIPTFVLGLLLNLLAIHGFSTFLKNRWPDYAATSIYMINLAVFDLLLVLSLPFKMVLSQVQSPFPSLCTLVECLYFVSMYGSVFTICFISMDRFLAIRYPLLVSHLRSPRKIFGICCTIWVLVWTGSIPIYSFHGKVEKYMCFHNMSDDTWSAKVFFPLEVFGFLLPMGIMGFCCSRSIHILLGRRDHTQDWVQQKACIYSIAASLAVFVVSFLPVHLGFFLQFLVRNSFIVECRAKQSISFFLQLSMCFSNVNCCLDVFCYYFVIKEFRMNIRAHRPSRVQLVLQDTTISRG

outcome | Structure (SMILES)
active; +++ | COc1ccccc1/C=C/C(=O)NC(=S)Nc1ccc(S(=O)(=O)N(C)c2ccccc2)cc1
active; +++ | Cc1occc1C(=O)Nc1ccc(OCc2ccccc2)cc1
active; +++ | Cc1cccc(N2CCN(C(=O)c3cc(S(=O)(=O)N(C)C)ccc3N3CCCC3)CC2)c1C
active; +++ | CN(C)S(=O)(=O)c1ccc(N2CCCC2)c(C(=O)N2CCN(c3ccc([N+](=O)[O-])cc3)CC2)c1
active; +++ | COc1ccc(S(=O)(=O)N2CCOCC2)cc1NC(=O)c1cc2c(s1)CCCC2
active; +++ | CC(C)Oc1ccc(S(=O)(=O)N2CCOCC2)cc1NC(=O)c1ccc(N2CCCC2=O)cc1
active; +++ | COc1ccc(-c2csc(NC(=O)CSc3nnc4c(C)cc5ccccc5n34)n2)cc1
active; +++ | CCCN(CCC)Cc1c(C(=O)NN=Cc2c[nH]c3ccccc23)nnn1-c1nonc1N
active; +++ | COc1ccc2cc(C)c3nnc(SCC(=O)Nc4nc(-c5ccc(F)cc5)cs4)n3c2c1
